Results as given in PubChem BioAssay AID624467 (The Scripps Research Institute Molecular Screening Center, 2012).
Screen size: about 360,000 compounds; about 3,600 (1%) were called active. This is one part of a sample in which actives are shown more often than they occur. Values without a mark were called inactive.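 Rule for the calls: active = activation above the mean activation of all test compounds in the run plus 3 SD (cut at about 38% in these data); inactive = the rest.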

What follows are compounds tested against Trace amine-associated receptor 1 (Homo sapiens) (UniProt Q96RJ0) (assay: activators of TAAR1 calcium mobilization – Fluo-8 calcium fluorescence, CHO RD-HGA16 cells, primary screen (AID 624467)). Details: CHO RD-HGA16 TAAR1, Fluo-8 calcium fluorescence; at 3 µM; stronger effect = higher value; vehicle wells 0%, saturating PEA agonist 100%.
Sequence of Trace amine-associated receptor 1 (Homo sapiens) (Q96RJ0 whole entry, looked up): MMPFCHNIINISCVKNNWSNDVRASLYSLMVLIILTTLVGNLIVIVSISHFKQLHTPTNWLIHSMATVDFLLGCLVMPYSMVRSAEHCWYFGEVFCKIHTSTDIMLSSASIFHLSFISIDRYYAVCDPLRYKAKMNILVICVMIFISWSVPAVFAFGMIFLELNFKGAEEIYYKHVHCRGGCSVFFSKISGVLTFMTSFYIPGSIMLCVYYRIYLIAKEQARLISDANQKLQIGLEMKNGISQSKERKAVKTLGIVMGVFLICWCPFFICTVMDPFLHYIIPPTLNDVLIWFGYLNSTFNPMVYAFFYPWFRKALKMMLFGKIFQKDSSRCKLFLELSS
Outline: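 Test system: RD-HGA16 (CHO) cells co-expressing Gα16 and hTAAR1 / Benchmarks: DMSO vehicle as 0%, PEA at EC100 as 100% / Repeats: no replicates (n 1) / Measure: % activation from peak over basal fluorescence ratio, DMSO-to-PEA scaled / Timing: 17-24 h plating, Fluo-8 75 min 37 °C, 30 min RT / Technique: kinetic Fluo-8 calcium fluorescence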

Compound | activation
O=C(NCC1(N2CCCCC2)CCCCC1)c1cccc(S(=O)(=O)Nc2ccccc2Cl)c1 | -0.1%
CC(C)c1ccc(S(=O)(=O)NC2CCCC2)cc1 | 1.12%
COc1ccc(C(=O)NC(=O)CSc2nnc(-c3ccco3)n2-c2ccccc2)cc1 | 1.34%
O=C1C2(c3ccccc3)CN(CCCO)CC1(c1ccccc1)CN(CCCO)C2 | 2.41%
CSc1ccccc1NC(=O)C(C)N1C(=O)c2ccccc2S1(=O)=O (stereo not drawn) | 2.86%
CC(=O)C1=C(C)N(Cc2ccccc2)C(=S)NC1c1cccc(Br)c1 (stereo not drawn) | -0.24%
COc1ccc(CCNC(=O)COC(=O)c2cc(=O)c3ccccc3o2)cc1 | 17.5%
CCCCNC(=S)N/N=C1\CCCCc2ccccc21 | -2.14%
COc1ccccc1N(CC(=O)NC1CCCC1)C(=O)C1(C)CC(=O)N=C2C=CC(C)=CN21 (stereo not drawn) | 2.01%
CC1(C)OC(=O)C2=C(CC(CCc3ccccc3)OC2c2ccc(Cl)cc2)O1 (stereo not drawn) | -0.49%
Cn1c(=O)c(=O)n(C)c2cc(S(=O)(=O)NCCc3ccccc3)ccc21 | 82.3% (active)
CN1CCCN(C(=O)C2CCCCC2)CC1 | 1.26%
COC(=O)[C@H](CC(C)C)NS(=O)(=O)c1c(F)cccc1F | 1.29%
C[C@H]1[C@H](c2ccccc2)Oc2cc(Br)ccc2S(=O)(=O)N1Cc1cccc(F)c1 | 2.18%
CC(C)(C)c1ccc(S(=O)(=O)NCC2CCN(C(=O)C(=O)c3cc4ccccc4o3)CC2)cc1 | -0.02%
CC1CCC2(CC1)NC(=O)N(CC(=O)c1ccc3c(c1)OCO3)C2=O (stereo not drawn) | 1.46%
COc1cc(OC)cc(C(=O)NC(C(=O)N2CCC2)C(C)C)c1 (stereo not drawn) | 0.84%
Cc1onc(-c2ccccc2)c1C(=O)NNC(=S)NC(=O)c1ccc(F)cc1 | 112% (active)
CCC(=O)Nc1nnc(S(=O)(=O)N2CCCc3ccccc32)s1 | 0.28%
Cc1ccc(S(=O)(=O)N2CCN(C(=O)CN3C(=O)NC(C)(c4ccc(Cl)cc4)C3=O)CC2)c(C)c1 (stereo not drawn) | 9.36%

Compound | activation
CN(C)CCCN(C(=O)c1ccc(S(=O)(=O)N2CCCCCC2)cc1)c1nc2ccc(Br)cc2s1 | 58.3% (active)
NC(=O)C1=C[C@@H](c2csc3ccccc23)C[C@@H](OCc2ccc(CO)cc2)O1 | 22.2%
COc1ccc(CNC(=O)c2ccc(-c3cccnc3)c3ccoc23)cc1OC | 19.1%
COc1cccc(CNC(=O)[C@H]2CCCN2C(=O)[C@H]2CCCN2C(=O)c2ccc(F)cc2)c1 | -0.3%
O=C(COc1ccc(F)cc1Br)NCC1COc2ccccc2O1 (stereo not drawn) | -1.29%
CC(C)Nc1nnc(SCC(=O)c2c[nH]c3ccccc23)s1 | 1.89%
Cc1nc(C(=O)NCc2ccccc2)sc1C1(C)CC(c2cccnc2)=NO1 (stereo not drawn) | 57.5% (active)
COc1ccc(NC(=O)c2sc(N3CCOCC3)nc2-c2ccccc2)c(OC)c1 | -1.31%
COc1ccc(-c2ccc3c(n2)CCCN3S(=O)(=O)c2ccc(C)cc2)cc1 | 1.61%
CC(C)CNc1cccc2c1S(=O)(=O)N[C@H](CC(C)C)CO2 | -0.51%
COc1cccc(-c2cnc(OC(C)(C)C)nc2OC(C)(C)C)c1 | 47.4% (active)
CC1CCN(C(=O)CCNC(=O)c2ccccc2)CC1 | 1.29%
COc1ccc(OC)c(NC(=O)c2ccc3c(c2)CCN3S(C)(=O)=O)c1 | 2.63%
C[C@H]1CN([C@@H](C)CO)C(=O)CCCn2nncc2CO[C@@H]1CN(C)C(=O)Nc1ccc(N2CCN(C)CC2)cc1 | 0.67%
COC(=O)c1ccc2nc(-c3ccc(OC)c(OC)c3)c(Cc3ccccc3)n2c1 | -2.01%
CCN(CC)CCN(C(=O)c1ccc(N2C(=O)CCC2=O)cc1)c1nc2cc3c(cc2s1)OCO3 | 2.36%
Nc1ncnc2c1ncn2[C@@H]1O[C@H](C(=O)N[C@@H](CCc2ccccc2)C(=O)N2CCCN(Cc3cccs3)CC2)[C@@H](O)[C@H]1O | -0.59%
CC(C)[C@H](NC(=O)N1CCn2c1nc1ccccc12)C(=O)NCc1ccc2c(c1)OCO2 | 3.58%
CCOc1ccc(Cn2nnc(C(=O)Nc3ccc(OC)cc3OC)c2N)cc1 | 42.5% (active)
C=CCOc1ccccc1/C=N/NC(=O)Cc1ccccc1 | 3.06%

Compound | activation
O=C(NNC(=S)Nc1ccc(Br)cc1Cl)c1ccco1 | 3.5%
O=C(Nc1cccc(NC(=O)c2ccc(Br)cc2)c1)c1ccccc1 | 63.2% (active)
Cc1noc(C)c1NC(=O)Nc1ccc2c(c1)C(=O)N([C@H](C)CO)C[C@H](C)[C@H](CN(C)Cc1ccncc1)OCCCC[C@@H](C)O2 | 2.28%
C=CCN1C(=NC(=O)COc2ccccc2)SC2CS(=O)(=O)CC21 (stereo not drawn) | 2.44%
Cc1ccc(NC(=O)Cn2sc3ccccc3c2=O)cc1 | 37.5% (active)
O=C(Cn1c(N2CCN(C/C=C/c3ccccc3)CC2)nc2ccccc21)c1ccccc1 | 7.57%
CCOC(=O)C1=C(CC)Nc2ccccc2N=C1NC(=O)c1cccc(S(=O)(=O)N2CCCC2)c1 | 7.96%
O=C(Nc1ccc(Cl)cc1)N1CCc2[nH]c3ccccc3c2C1 | 50.1% (active)
CC(C)N(Cc1ccccc1)C(=O)COC(=O)c1ccccc1SCC(=O)N1CCCC1 | 15.6%
CC(=O)N1C[C@@H](CO)[C@@H](N(C)C(=O)C(C)(C)C)C[C@H]1c1ccccc1Br | 3.7%
O=C(NCCOc1ccccc1F)Nc1ccc(Br)cc1 | 12%
CC(=O)NC(=S)NNC(=O)c1ccc(Br)cc1 | 6.34%
COc1ccc(CC(N)c2csc(NC(=O)NC(c3ccccc3)c3ccccc3)n2)cc1 (stereo not drawn) | 21.8%
CCC(C(=O)Nc1ccc(C(C)C)cc1)c1ccccc1 (stereo not drawn) | 95.2% (active)
c1ccc(-c2csc(N3CCc4ccccc4C3)n2)cc1 | 73% (active)
CCOc1ccc(Br)cc1CSC(=N)N | 70.5% (active)
CCOC(=O)CC1(NC(=O)c2cc(COc3cncc(Cl)c3)on2)CCCCC1 | 4.12%
O=S(=O)(c1ccc(Br)c2ccccc12)N1CCOCC1 | 3.96%
